Experimental data reported in ChEMBL document CHEMBL3797175, “Discovery of 6-(difluoro(6-(4-fluorophenyl)-[1,2,4]triazolo[4,3-b][1,2,4]triazin-3-yl)methyl)quinoline as a highly potent and selective c-Met inhibitor” (Eur J Med Chem, 2016).
Calls of active or inactive are those of the source. No cut-off for these calls is given here.

How the values were obtained:
EBC-1 = assay: Antitumor activity against human EBC1 cells xenografted in po dosed athymic nude mouse assessed as tumor growth inhibition administered bid for 21 days measured twice a week during compound dosing; assay type: functional, organism-based
Outline: (§1)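 Nude mice bearing s.c. tumours. Cells were first grown s.c. to 700–800 mm³, then 1.5 mm³ fragments were transplanted s.c. into the right flank. Mice were randomised at 100–200 mm³ (n=6 treated, n=12 vehicle) and dosed orally twice daily for 21 days. Caliper measurement twice weekly; TV = length×width²/2. TGI taken on the final day versus vehicle; Student's t test.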

[1] = molecular target: Tyrosine-protein kinase Mer (Homo sapiens) (UniProt Q12866); conditions: 1000 nM
[2] = Selectivity ratio of IC50 for human HCT116 cells to IC50 for human MKN45 cells; assay type: ADME, cell-based; conditions: hct-116
Outline: (§2)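 Both IC50s in each ratio come from one proliferation assay. Cells were seeded and exposed the next day to a range of concentrations for 72 h, then read by SRB or MTT. IC50s were fitted by four-parameter concentration–response, with each concentration at least in triplicate and at least 2 experiments. BaF3/TPR-Met is murine pre-B BaF3 transfected with TPR-MET and puromycin-selected.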

MKN-45 = assay: Antitumor activity against human MKN45 cells xenografted in po dosed athymic nude mouse assessed as tumor growth inhibition administered bid for 21 days measured twice a week during compound dosing; assay type: functional, organism-based; outline: as §1
[3] = Antiproliferative activity against human HCT116 cells after 72 hrs by SRB or MTT assay; assay type: functional, cell-based; conditions: HCT-116, 72 h
Outline: (§3)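 Cells seeded, exposed next day to a range of concentrations for 72 h. Growth read by sulforhodamine B or MTT. IC50 from four-parameter concentration-response fit. Each concentration tested at least in triplicate, with at least 2 experiments.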

[4] = Selectivity ratio of IC50 for human SPCA1 cells to IC50 for human EBC1 cells; assay type: ADME, cell-based; conditions: SPCA1 cells versus EBC1 cells
[5] = Selectivity ratio of IC50 for human Calu3 cells to IC50 for human EBC1 cells; assay type: ADME, cell-based; conditions: calu-3; outline: as §2
[6] = molecular target: Tyrosine-protein kinase Mer (Homo sapiens, UniProt Q12866); assay: Inhibition of recombinant c-Mer (unknown origin) using poly (Glu, Tyr) 4:1 as substrate incubated for 60 mins by ELISA
[7] = Selectivity ratio of IC50 for human SPCA4 cells to IC50 for human MKN45 cells; assay type: ADME, cell-based, SPC-A4; conditions: SPCA4 cells versus MKN45 cells
[8] = Selectivity ratio of IC50 for human NCI-H358 cells to IC50 for human EBC1 cells; assay type: ADME, cell-based; outline: as §2
NCI-H596 = assay: Antiproliferative activity against human NCI-H596 cells after 72 hrs by SRB or MTT assay; assay type: functional, cell-based; conditions: NCI-H596, 72 h; outline: as §3
[9] = Selectivity ratio of IC50 for human NCI-H226 cells to IC50 for human EBC1 cells; assay type: ADME, cell-based; outline: as §2
[10] = molecular target: T1, Hepatocyte growth factor receptor (Homo sapiens, UniProt P08581); assay: Inhibition of c-Met in human NCI-H441 cells assessed as inhibition of HGF-induced cell migration after 24 hrs by crystal violet staining based microscopic analysis
T1 sequence (P08581 whole entry): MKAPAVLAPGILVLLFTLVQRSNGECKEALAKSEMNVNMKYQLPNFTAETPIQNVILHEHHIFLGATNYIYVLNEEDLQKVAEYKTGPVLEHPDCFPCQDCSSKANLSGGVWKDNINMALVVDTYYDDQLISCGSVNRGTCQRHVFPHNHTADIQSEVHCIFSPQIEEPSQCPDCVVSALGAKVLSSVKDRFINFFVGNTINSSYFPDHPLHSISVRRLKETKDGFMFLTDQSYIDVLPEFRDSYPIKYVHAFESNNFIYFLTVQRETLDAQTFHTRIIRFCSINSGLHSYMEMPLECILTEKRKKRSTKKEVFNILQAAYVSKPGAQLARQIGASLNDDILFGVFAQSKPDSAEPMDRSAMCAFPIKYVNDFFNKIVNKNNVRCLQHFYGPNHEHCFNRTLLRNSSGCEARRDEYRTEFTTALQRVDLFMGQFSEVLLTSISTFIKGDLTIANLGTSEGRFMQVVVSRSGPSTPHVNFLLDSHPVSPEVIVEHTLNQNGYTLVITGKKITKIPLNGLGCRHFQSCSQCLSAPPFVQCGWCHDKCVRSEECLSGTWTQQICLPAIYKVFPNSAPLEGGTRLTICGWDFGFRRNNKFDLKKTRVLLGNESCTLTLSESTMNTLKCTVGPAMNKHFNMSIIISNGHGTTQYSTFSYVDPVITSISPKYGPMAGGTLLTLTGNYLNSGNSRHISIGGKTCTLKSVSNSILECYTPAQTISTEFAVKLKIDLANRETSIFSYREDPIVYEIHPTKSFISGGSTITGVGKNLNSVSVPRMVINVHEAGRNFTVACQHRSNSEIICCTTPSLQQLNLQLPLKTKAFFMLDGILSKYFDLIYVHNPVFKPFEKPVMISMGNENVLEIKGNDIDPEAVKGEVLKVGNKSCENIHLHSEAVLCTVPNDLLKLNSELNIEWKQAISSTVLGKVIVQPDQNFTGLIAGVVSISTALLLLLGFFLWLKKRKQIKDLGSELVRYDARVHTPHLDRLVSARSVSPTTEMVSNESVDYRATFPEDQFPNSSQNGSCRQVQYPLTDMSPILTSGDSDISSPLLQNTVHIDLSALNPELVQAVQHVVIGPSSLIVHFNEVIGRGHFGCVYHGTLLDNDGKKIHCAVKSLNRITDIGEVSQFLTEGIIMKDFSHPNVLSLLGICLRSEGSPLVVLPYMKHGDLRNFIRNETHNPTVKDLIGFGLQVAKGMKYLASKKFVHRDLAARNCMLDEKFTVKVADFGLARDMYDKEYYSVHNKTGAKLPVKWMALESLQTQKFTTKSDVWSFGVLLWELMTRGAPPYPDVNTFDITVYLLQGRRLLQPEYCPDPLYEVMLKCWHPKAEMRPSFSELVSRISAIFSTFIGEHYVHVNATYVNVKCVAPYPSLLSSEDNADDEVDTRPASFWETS
Outline: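 NCI-H441 cells, 1.5×10^5 in serum-free medium, placed in upper Transwell chamber (8 µm pores; Matrigel-coated for invasion). Lower chamber serum-free medium ± HGF 100 ng/mL, with compound. After 24 h at 37 °C, non-migrated cells removed. Traversed cells stained with 0.1% crystal violet 15 min and imaged in 5 fields per filter. Three independent experiments.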

[11] = Selectivity ratio of IC50 for human SNU16 cells to IC50 for mouse BAF3 cells expressing TPR-MET; assay type: ADME, cell-based
[12] = molecular target: T1, Hepatocyte growth factor receptor; assay: Inhibition of c-Met in human MKN45 cells assessed as reduction in ERK phosphorylation at Threonine 202 at 10 nM after 1 hr by Western blot analysis; assay type: cell-based; conditions: MKN-45
Outline: (§4)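 EBC-1 or MKN45 cells treated with compound 1 h at 37 °C without HGF, then lysed in 1× SDS sample buffer. Lysates run on 10% SDS-PAGE and transferred to nitrocellulose. Probed with antibodies to c-Met, phospho-c-Met, phospho-ERK1/2, phospho-AKT, AKT and GAPDH, then HRP secondary. ECL detection.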

[13] = molecular target: Proto-oncogene tyrosine-protein kinase ROS (Homo sapiens) (UniProt P08922); assay: Inhibition of recombinant ROS1 (unknown origin) using poly (Glu, Tyr) 4:1 as substrate at 1000 nM incubated for 60 mins by ELISA relative to control
Sequence of Proto-oncogene tyrosine-protein kinase ROS (Homo sapiens) (P08922 whole entry): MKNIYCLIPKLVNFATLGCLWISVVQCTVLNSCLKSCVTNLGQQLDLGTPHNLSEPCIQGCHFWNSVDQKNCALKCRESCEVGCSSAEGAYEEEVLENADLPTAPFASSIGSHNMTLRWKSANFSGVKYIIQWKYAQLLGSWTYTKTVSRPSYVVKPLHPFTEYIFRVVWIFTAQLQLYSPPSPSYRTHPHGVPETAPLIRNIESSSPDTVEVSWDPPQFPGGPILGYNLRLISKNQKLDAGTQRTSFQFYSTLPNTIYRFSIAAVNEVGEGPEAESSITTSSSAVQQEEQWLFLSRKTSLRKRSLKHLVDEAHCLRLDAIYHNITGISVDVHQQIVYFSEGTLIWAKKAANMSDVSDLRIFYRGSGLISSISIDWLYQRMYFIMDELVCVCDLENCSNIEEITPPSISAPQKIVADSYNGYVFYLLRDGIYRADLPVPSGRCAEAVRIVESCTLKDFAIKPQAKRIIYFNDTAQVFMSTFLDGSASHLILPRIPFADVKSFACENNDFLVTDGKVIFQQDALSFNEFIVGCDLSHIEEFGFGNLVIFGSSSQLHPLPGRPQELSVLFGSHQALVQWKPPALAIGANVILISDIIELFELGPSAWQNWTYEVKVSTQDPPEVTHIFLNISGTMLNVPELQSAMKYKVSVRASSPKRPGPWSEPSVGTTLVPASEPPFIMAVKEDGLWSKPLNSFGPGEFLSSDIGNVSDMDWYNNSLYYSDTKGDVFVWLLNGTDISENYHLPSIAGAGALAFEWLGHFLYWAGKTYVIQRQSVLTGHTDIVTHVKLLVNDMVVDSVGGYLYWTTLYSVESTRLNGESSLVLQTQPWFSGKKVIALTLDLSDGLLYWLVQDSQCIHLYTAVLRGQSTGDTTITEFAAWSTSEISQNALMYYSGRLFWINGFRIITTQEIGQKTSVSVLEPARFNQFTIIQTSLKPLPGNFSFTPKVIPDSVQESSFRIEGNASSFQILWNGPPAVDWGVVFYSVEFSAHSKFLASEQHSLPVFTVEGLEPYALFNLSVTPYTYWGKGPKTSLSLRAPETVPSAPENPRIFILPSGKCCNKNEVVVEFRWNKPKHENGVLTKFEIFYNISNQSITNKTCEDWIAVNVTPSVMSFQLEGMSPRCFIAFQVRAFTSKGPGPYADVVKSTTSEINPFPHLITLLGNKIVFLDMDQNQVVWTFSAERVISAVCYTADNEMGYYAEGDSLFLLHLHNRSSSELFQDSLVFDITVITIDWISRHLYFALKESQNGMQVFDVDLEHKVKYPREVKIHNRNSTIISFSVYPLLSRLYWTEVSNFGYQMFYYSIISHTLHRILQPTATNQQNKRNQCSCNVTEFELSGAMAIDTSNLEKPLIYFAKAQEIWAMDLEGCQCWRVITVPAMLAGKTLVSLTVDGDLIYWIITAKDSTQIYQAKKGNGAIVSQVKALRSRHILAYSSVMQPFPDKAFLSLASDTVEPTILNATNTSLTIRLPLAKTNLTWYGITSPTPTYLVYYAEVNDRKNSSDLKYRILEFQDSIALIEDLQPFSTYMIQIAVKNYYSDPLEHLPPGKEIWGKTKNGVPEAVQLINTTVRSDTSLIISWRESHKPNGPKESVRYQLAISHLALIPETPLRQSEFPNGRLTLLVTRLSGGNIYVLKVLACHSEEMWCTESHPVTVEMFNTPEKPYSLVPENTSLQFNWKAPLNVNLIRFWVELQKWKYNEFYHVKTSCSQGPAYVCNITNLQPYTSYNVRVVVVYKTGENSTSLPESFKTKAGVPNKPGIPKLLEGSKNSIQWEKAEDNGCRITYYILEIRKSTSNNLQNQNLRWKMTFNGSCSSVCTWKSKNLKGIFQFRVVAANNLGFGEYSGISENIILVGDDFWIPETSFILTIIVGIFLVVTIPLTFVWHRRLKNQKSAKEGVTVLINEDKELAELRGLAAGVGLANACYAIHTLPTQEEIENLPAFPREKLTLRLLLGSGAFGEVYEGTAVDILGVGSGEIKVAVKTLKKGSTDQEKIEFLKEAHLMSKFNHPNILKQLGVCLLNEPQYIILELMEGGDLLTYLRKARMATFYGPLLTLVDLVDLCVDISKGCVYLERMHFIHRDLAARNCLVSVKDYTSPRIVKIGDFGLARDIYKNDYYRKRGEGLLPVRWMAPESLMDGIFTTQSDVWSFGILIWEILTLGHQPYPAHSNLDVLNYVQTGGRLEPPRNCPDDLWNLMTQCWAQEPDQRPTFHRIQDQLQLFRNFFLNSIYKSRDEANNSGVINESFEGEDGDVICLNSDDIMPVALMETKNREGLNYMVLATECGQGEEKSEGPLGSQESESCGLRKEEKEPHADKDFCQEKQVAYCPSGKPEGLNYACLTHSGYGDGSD
Outline: (§5)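 Recombinant tyrosine kinases assayed on wells precoated with poly(Glu,Tyr)4:1 (20 µg/mL). ATP 10 µmol/L in HEPES pH 7.4 buffer with MgCl2, MnCl2, Na3VO4 and DTT; compound in 1% DMSO, 1% DMSO as control. Reaction 60 min at 37 °C. Phosphotyrosine detected with PY99 and HRP anti-mouse, o-phenylenediamine, A490. Inhibition % relative to control; two experiments.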

[14] = molecular target: Insulin-like growth factor 1 receptor (Homo sapiens) (UniProt P08069); assay: Inhibition of recombinant IGF1R (unknown origin) using poly (Glu, Tyr) 4:1 as substrate at 1000 nM incubated for 60 mins by ELISA relative to control; outline: as §5
Sequence of Insulin-like growth factor 1 receptor (Homo sapiens) (P08069 31-736 limits assumed): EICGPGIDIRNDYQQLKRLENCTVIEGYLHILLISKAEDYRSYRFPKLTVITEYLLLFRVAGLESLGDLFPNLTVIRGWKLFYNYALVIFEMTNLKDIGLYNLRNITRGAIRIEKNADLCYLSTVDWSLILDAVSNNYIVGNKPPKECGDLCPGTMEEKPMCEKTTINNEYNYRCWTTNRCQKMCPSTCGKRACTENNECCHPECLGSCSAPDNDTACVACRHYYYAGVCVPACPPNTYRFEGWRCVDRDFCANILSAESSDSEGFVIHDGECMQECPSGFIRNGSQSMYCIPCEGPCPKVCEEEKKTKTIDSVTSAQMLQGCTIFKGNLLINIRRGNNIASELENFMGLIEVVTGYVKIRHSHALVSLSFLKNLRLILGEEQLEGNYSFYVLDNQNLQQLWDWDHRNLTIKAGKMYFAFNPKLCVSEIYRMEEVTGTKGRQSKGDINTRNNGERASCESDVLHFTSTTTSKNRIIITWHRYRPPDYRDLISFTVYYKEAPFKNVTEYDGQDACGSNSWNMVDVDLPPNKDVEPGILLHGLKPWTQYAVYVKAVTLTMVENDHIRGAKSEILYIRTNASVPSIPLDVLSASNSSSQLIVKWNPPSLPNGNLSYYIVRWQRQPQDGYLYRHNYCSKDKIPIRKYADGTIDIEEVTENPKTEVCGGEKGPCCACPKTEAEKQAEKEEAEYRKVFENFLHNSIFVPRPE
Sequence of Insulin-like growth factor 1 receptor (Homo sapiens) (P08069 741-1367 limits assumed): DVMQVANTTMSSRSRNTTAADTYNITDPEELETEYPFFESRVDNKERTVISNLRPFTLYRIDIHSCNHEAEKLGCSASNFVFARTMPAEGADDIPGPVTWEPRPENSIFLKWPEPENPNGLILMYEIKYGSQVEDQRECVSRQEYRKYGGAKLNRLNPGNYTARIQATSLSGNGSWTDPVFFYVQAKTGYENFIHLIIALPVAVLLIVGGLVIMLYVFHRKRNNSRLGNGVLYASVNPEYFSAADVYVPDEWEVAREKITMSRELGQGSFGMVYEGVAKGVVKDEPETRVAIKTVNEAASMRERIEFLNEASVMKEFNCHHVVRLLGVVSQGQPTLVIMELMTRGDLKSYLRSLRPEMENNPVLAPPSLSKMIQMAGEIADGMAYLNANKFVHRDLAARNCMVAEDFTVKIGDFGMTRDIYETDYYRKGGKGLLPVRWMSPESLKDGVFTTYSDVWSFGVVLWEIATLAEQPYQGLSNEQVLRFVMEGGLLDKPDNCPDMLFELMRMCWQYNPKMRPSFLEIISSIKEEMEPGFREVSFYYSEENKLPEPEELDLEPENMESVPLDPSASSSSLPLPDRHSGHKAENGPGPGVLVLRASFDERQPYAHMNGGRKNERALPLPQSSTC

[15] = Selectivity ratio of IC50 for human SPCA4 cells to IC50 for human EBC1 cells; assay type: ADME, cell-based; conditions: spc-a4
[16] = molecular target: T1, Hepatocyte growth factor receptor; assay: Inhibition of recombinant c-Met (unknown origin) using poly (Glu, Tyr) 4:1 as substrate incubated for 60 mins by ELISA
[17] = Antiproliferative activity against human MGC803 cells after 72 hrs by SRB or MTT assay; assay type: functional, cell-based; conditions: MGC-803, 72 h; outline: as §3
[18] = molecular target: T1, Hepatocyte growth factor receptor; assay: Inhibition of c-Met phosphorylation at Tyrosine 1235 in human EBC1 cells at 10 nM after 1 hr by Western blot analysis; assay type: cell-based; outline: as §4
NCI-H661 = assay: Antiproliferative activity against human NCI-H661 cells after 72 hrs by SRB or MTT assay; assay type: functional, cell-based; conditions: NCI-H661, 72 h; outline: as §3
[19] = Selectivity ratio of IC50 for human BGC823 cells to IC50 for human EBC1 cells; assay type: ADME, cell-based; conditions: bgc-823; outline: as §2
AGS = assay: Antiproliferative activity against human AGS cells after 72 hrs by SRB or MTT assay; assay type: functional, cell-based; outline: as §3
NCI-H292 = assay: Antiproliferative activity against human NCI-H292 cells after 72 hrs by SRB or MTT assay; assay type: functional, cell-based; conditions: NCI-H292, 72 h; outline: as §3
[20] = Selectivity ratio of IC50 for human SNU1 cells to IC50 for mouse BAF3 cells expressing TPR-MET; assay type: ADME, cell-based
[21] = Selectivity ratio of IC50 for human SNU16 cells to IC50 for human MKN45 cells; assay type: ADME, cell-based; conditions: snu-16
[22] = molecular target: Tyrosine-protein kinase receptor TYRO3 (Homo sapiens) (UniProt Q06418); assay: Inhibition of recombinant TYRO3 (unknown origin) using poly (Glu, Tyr) 4:1 as substrate at 1000 nM incubated for 60 mins by ELISA relative to control; outline: as §5
NCI-H1299 = assay: Antiproliferative activity against human NCI-H1299 cells after 72 hrs by SRB or MTT assay; assay type: functional, cell-based; conditions: NCI-H1299, 72 h; outline: as §3
[23] = Selectivity ratio of IC50 for human NCI-H661 cells to IC50 for mouse BAF3 cells expressing TPR-MET; assay type: ADME, cell-based; outline: as §2

inhibition [1]: 13.5%
IC50 [6]: > 1 µM
IC50 (NCI-H596): > 10 µM
inhibition [10]: Dose-dependent effect
inhibition [12]: Active
inhibition [13]: 10.6%
inhibition [14]: 0.4%
IC50 [16]: 0.00024 µM
inhibition [18]: Active
IC50 (NCI-H661): > 10 µM
IC50 (AGS): > 10 µM
IC50 (NCI-H292): > 10 µM
inhibition [22]: 10.1%
IC50 (NCI-H1299): > 10 µM
Structure (SMILES): Fc1ccc(-c2cnc3nnc(C(F)(F)c4ccc5ncccc5c4)n3n2)cc1
TGI (EBC-1): Dose-dependent effect
Ratio IC50 [2]: 10000
TGI (MKN-45): Dose-dependent effect
IC50 [3]: > 10 µM
selectivity ratio [4]: > 10000
Ratio IC50 [5]: > 10000
selectivity ratio [7]: > 10000
Ratio IC50 [8]: 10000
Ratio IC50 [9]: > 10000
Ratio IC50 [11]: 10000
Ratio IC50 [15]: > 10000
IC50 [17]: > 10 µM
Ratio IC50 [19]: > 10000
Ratio IC50 [20]: 10000
Ratio IC50 [21]: 10000
Ratio IC50 [23]: > 10000
